Assay results gathered from unrelated publications.
Target: Carbonic anhydrase 1 (CA1, Homo sapiens, UniProt P00915)
Effect on: enzyme activity
Action: inhibitor

For `C[C@H]1CCC[C@H](C(=O)Nc2nnc(S(N)(=O)=O)s2)C1` (racemic), the Ki was 0.0639 µM (stopped-flow).
For `Cc1cc(=O)oc2cc(OCCCCSC#N)ccc12`, the Ki was greater than 100 µM (stopped-flow).
`OCCOCCN1CCN(C(c2ccccc2)c2ccc(Cl)cc2)CC1` (centres unmarked) gave a Ki of 10.3 µM.
The Ki of `CC1(C(=O)Nc2nnc(S(N)(=O)=O)s2)CCC1` is reported as 0.334 µM (stopped-flow).
`C[n+]1cc(C(=O)[O-])ccc1O` has a Ki of greater than 100 µM (stopped-flow).
For `NCCCC(=O)Nc1nnc(S(N)(=O)=O)s1`, the Ki was 0.155 µM (stopped-flow).
With `CN1CCC(=C2c3ccccc3CC(=O)c3sccc32)CC1` the Ki was 6.98 µM.
The Ki of `NS(=O)(=O)c1nnc(NC(=O)CN2CC3CCC2CC3)s1` is reported as 0.144 µM (stopped-flow).
For `Cn1cnc([N+](=O)[O-])c1Sc1ncnc2nc[nH]c12`, the Ki was 12.4 µM.
`O=C(OCc1cn(-c2ccccc2)nn1)c1ccc(=O)oc1` has a Ki of greater than 100 µM (stopped-flow).
`Cc1ccccc1CC(=O)Nc1nnc(S(N)(=O)=O)s1` has a Ki of 0.0518 µM (stopped-flow).
With `O=C(OCc1cn(-c2ccc(Cl)cc2)nn1)c1ccc(=O)oc1` the Ki was greater than 100 µM (stopped-flow).
For `NS(=O)(=O)c1cnc(NC(=O)CCc2ccccc2)s1`, the Ki was 2.43 µM (stopped-flow).
`C#CCNC(=O)c1ccc(=O)oc1` gave a Ki of greater than 100 µM (stopped-flow).
`COc1ccnc(C[S+]([O-])c2nc3ccc(OC(F)F)cc3[nH]2)c1OC` (centres unmarked) gave a Ki of 7.16 µM.
For `O=C(Oc1ccccc1)c1ccc(=O)oc1`, the Ki was greater than 100 µM (stopped-flow).
With `Nc1nc2c(ncn2COCCO)c(=O)[nH]1` the Ki was 7.31 µM.
`Cc1c(Cl)c(=O)oc2cc(OCCCCSC#N)ccc12` gave a Ki of greater than 100 µM (stopped-flow).
For `Cc1cncc(CN2CCC(=C3c4ccc(Cl)cc4CCc4cccnc43)CC2)c1`, the Ki was 9.95 µM (absorbance).
With `O=C(OCc1cn(-c2ccc([N+](=O)[O-])cc2)nn1)c1ccc(=O)oc1` the Ki was greater than 100 µM (stopped-flow).
